Bioassay records from PubChem.
Shown are actives, neighbours in structure and some others; about 2.1% of the full set was active somewhere.
HTR2A ag – activates the mouse 5-HT2A serotonin receptor | CHO-K1 mHTR2A beta-arrestin complementation, luminescence; percent of 30 µM serotonin response | hit rate 0.66% among 360,000 | AID 624169 | activation, % at 7.6 µM | P35363;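 active means activation above a run cutoff, the mean activation of all tested compounds plus 3 SD, cut at about 14% in these data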;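 further: 0% = plate median of compound wells and 100% = 30 µM serotonin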
Target sequence (P35363 whole entry, looked up): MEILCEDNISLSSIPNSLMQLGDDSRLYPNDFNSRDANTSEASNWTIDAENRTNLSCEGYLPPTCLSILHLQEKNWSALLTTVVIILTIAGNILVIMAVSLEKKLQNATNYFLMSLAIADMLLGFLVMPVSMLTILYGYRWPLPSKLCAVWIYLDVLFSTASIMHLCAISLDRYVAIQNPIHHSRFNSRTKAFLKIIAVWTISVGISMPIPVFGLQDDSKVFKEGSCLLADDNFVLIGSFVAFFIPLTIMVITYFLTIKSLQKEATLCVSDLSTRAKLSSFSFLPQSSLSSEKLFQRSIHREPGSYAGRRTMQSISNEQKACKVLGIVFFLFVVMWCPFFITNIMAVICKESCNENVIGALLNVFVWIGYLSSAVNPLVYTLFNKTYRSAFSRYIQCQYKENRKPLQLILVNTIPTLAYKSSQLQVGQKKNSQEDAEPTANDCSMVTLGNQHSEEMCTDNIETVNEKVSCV
EBI2 block – EBI2 (human) antagonism | EBI2 beta-arrestin recruitment, luminescence, 7a,25-OHC stimulated | inhibition, % at 5 µM | hit rate 0.81% among 360,000; in the data active means inhibition above about 38%;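 further: enzyme fragment complementation signal reports receptor beta-arrestin coupling in cells; 0% = agonist plus DMSO wells and 100% = wells without agonist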
CCR6 antagonist – CCR6 (human) receptor antagonism; P51684; CHO-K1 CCR6 PathHunter beta-arrestin, luminescence, CCL20-stimulated; inhibition, % at 20 µM; hit rate 0.49% among 340,000; AID 493098;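 active means compounds whose inhibition of the agonist-driven luminescence signal at 20 µM reaches about 50%, limit read from the data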;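 further: cells stimulated with CCL20 at 14 nM final; plate controls were DMSO with CCL20 for no effect and DMSO without agonist for full effect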
CXCR6 inh – blocks human CXCR6 beta-arrestin recruitment. inhibition, % at 20 µM. CHO-K1 PathHunter CXCR6 beta-arrestin, luminescence. hit rate 0.36% among 360,000. AID 602244. O00574; in the data active means inhibition above about 34%, passing the limit was not always enough;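 further: antagonist mode with CXCL16 agonist at 10 nM final; 0% = 10 nM CXCL16 with DMSO and 100% = unstimulated wells without agonist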
APJ ag – agonists of human APJ apelin receptor. P35414. CHO-K1 APJ PathHunter beta-arrestin, luminescence; 0% DMSO wells, 100% apelin. activation, % at 20 µM. hit rate 0.11% among 330,000. AID 2520;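 active means activation more than six SD over the plate average, tested at 20 µM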;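 further: 0% = DMSO alone and 100% = apelin-13 at 10 nM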
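Test system: CHO-K1 APJ beta-arrestin complementation cell line | Compound: Single test compound dose, 20 µM final, 1% DMSO | Incubation: Compound 90 min 25 °C, reagent 1 h | Measured by: beta-gal luminescence | Read-out basis: APJ–arrestin association signal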
APJ antag – APJ receptor antagonism; CHO-K1 APJ beta-arrestin complementation, luminescence; hit rate 0.32% among 330,000; P35414; inhibition, % at 20 µM;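 active means inhibition above about 40% at 20 µM, limit read from the data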;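 further: cells challenged with 10 nM apelin-13 agonist together with compound; plate controls were apelin-13 plus DMSO wells for no effect and DMSO wells lacking apelin-13 for full effect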
CXCR6 confirm – confirmation of human CXCR6 receptor antagonists; shares compounds with CXCR6 inh; CHO-K1 CXCR6 PathHunter beta-arrestin, luminescence; inhibition, % at 20 µM; hit rate 65% among 700; AID 602409;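 active means mean inhibition over four retests above 40%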;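 further: receptor stimulated with 10 nM CXCL16 agonist; beta-galactosidase fragment complementation upon beta-arrestin recruitment to receptor; plate controls were CXCL16 plus DMSO for no effect and DMSO without CXCL16 for full effect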
The depositor's hits bear a star.

For Cc1cccc(C(=O)Nc2ccc(C(=O)/C=C/c3cccnc3)cc2)c1 the results were HTR2A ag -6, EBI2 block 33, CCR6 antagonist 34, CXCR6 inh 36* and CXCR6 confirm 44*.
O=C1C=C(c2ccc(Cl)c(C(F)(F)F)c2)C[C@@H](c2ccc(F)cc2)C1 was read as HTR2A ag 3, EBI2 block 19, CCR6 antagonist 16, CXCR6 inh -7, APJ ag -3 and APJ antag 3.
For C=CC[C@H](CC(=O)N(CCO)Cc1ccccc1)C(=O)NC[C@H](OC(=O)[C@@H](CC=C)Cc1ccc(F)cc1)c1ccccc1 the results were HTR2A ag -6, EBI2 block -1, CCR6 antagonist 24, CXCR6 inh 48*, APJ ag -2, APJ antag 13 and CXCR6 confirm 19.
Cc1ccc(S(=O)(=O)ON2C(=O)c3ccccc3C2=O)c(C)c1 was read as HTR2A ag 2, EBI2 block 4, CCR6 antagonist 61*, CXCR6 inh 67* and CXCR6 confirm 27.
`C=C1CC(COc2cc(=O)oc3ccccc23)(c2ccccc2)OC1=O` (stereo not drawn) gave HTR2A ag -2, EBI2 block 52*, CCR6 antagonist 100*, CXCR6 inh 89* and CXCR6 confirm 90*.
`O=C(COc1ccc(Cl)cc1)N/N=C/c1cccc2cccnc12` gave HTR2A ag -18, EBI2 block 25, CXCR6 inh 44*, APJ ag 1, APJ antag 8 and CXCR6 confirm 56*.
For COc1cc(/C=C(\CCC(=O)O)c2nc3ccccc3s2)ccc1OCC(=O)Nc1c(Cl)cccc1Cl the results were HTR2A ag -5, EBI2 block 14, CCR6 antagonist 14, CXCR6 inh -6, APJ ag -2 and APJ antag 12.
`CN(C)C(=O)C#Cc1ccccc1` gave HTR2A ag 1, EBI2 block -9, CCR6 antagonist 8, CXCR6 inh -2, APJ ag -2 and APJ antag 12.
`CC(=O)Nc1ccc(Nc2nc(C)c([N+](=O)[O-])c(Nc3ccccc3)n2)cc1` gave HTR2A ag 0, EBI2 block 3, CCR6 antagonist 18, CXCR6 inh 9, APJ ag 0 and APJ antag 1.
For COc1ccc(N2C(=O)C3CC(C)=C(C)CC3C2=O)c(OC)c1 (stereo not drawn) the results were HTR2A ag 1, EBI2 block -2, CCR6 antagonist 9, CXCR6 inh 2, APJ ag -5 and APJ antag 6.
COC(=O)C1CCN(C(=O)COC(=O)CNC(=O)c2ccc(Cl)cc2Cl)CC1 was read as HTR2A ag 5, EBI2 block -6, CCR6 antagonist 8, CXCR6 inh 4, APJ ag -2 and APJ antag 1.
Screening COC(=O)[C@H](CCSC)NC(=O)Nc1ccc(OC)cc1OC returned HTR2A ag -1, EBI2 block -1, CCR6 antagonist -1, CXCR6 inh 77*, APJ ag -3, APJ antag 25 and CXCR6 confirm -2.
`C=CCNc1sc(C(=O)c2ccc(C)cc2)c(N)c1C#N` gave HTR2A ag -4, EBI2 block 4, CCR6 antagonist 0, CXCR6 inh 55*, APJ ag 0, APJ antag 15 and CXCR6 confirm 16.
Cc1ccc(C(=O)COC(=O)c2cc(Cl)ccc2O)cc1[N+](=O)[O-] was read as HTR2A ag -7, EBI2 block 15, CCR6 antagonist 15, CXCR6 inh 17, APJ ag -17 and APJ antag 33.
`C=CC[C@@H](CC(=O)N(CCO)Cc1ccccc1)C(=O)N[C@@H](COC(=O)[C@@H](CC=C)Cc1ccc(F)cc1)Cc1ccccc1` gave HTR2A ag -4, EBI2 block 8, CCR6 antagonist 28, CXCR6 inh 42*, APJ ag -5, APJ antag 5 and CXCR6 confirm 23.
C=CCC[C@@H](CCCCC)OC(=O)/C=C/[C@H](O)[C@@H](O)C[C@H](O)CC=C was read as HTR2A ag 8, EBI2 block -3 and CXCR6 inh 13.
`COc1ccc(NC(=S)NNc2ccc([N+](=O)[O-])cc2S(=O)(=O)Nc2ccc(C)cc2C)cc1` gave HTR2A ag 2, EBI2 block 14, CCR6 antagonist 77*, CXCR6 inh 49*, APJ ag 0, APJ antag 1 and CXCR6 confirm 56*.
For C=CCN(CC=C)C(=S)NC(=O)c1ccc(C)c(Br)c1 the results were HTR2A ag -7, EBI2 block 5, CCR6 antagonist 46, CXCR6 inh 49*, APJ ag -3, APJ antag 32 and CXCR6 confirm 54*.
Screening Cc1ccc(OCCNC(=O)[C@H]2O[C@@H](n3ccc(N)nc3=O)[C@H](O)[C@@H]2O)cc1C returned HTR2A ag -2, EBI2 block -13 and CXCR6 inh -7.
For N#Cc1ccc(CN2CCN(C(=O)CCNS(=O)(=O)c3ccc(F)c(F)c3)CC2)cc1 the results were HTR2A ag 1, EBI2 block -9, CCR6 antagonist -6, CXCR6 inh 2, APJ ag -4 and APJ antag 14.
`O=C(C#Cc1ccccc1)c1ccccc1` gave HTR2A ag 5, EBI2 block 24, CXCR6 inh 71* and CXCR6 confirm 72*.
`CCN(CC)c1ccc(/C=C2/C(=O)ON=C2C)cc1` gave HTR2A ag 4, EBI2 block -2, CCR6 antagonist 50, CXCR6 inh 2, APJ ag 1 and APJ antag 27.
`CCOC(=O)C1(C)CCN1C(=O)c1ccc(OC)c(F)c1` (stereo not drawn) gave HTR2A ag -1, EBI2 block 2 and CXCR6 inh 4.
Screening Cc1ccc(C(O)C(=O)c2ccco2)cc1 (stereo not drawn) returned HTR2A ag -2, EBI2 block -8, CCR6 antagonist 5, CXCR6 inh 3, APJ ag 7 and APJ antag -53.
